Results gathered from unrelated publications.
AKT1: RAC-alpha serine/threonine-protein kinase (AKT1, Homo sapiens, UniProt P31749)
FABP4: Fatty acid-binding protein, adipocyte (FABP4, Homo sapiens, UniProt P15090)
CYP2C9: Cytochrome P450 2C9 (CYP2C9, Homo sapiens, UniProt P11712)

CCOc1ccc(C(=O)CC(SCc2ccc(OC)cc2)C(=O)O)cc1 (centres unmarked) — Ki (AKT1; ligand displacement, FP): 560 µM
O=C(O)C(F)(F)C(F)(F)C(F)(F)C(F)(F)C(F)(F)C(F)(F)C(F)(F)C(F)(F)C(F)(F)C(F)(F)C(F)(F)C(F)(F)F — Ki (FABP4; ligand displacement, fluorescence): 0.757 µM
CN(C)C(=O)c1cc2cnc(Nc3ccc(C(=O)NCCCCCCOc4cccc5c4C(=O)N(C4CCC(=O)NC4=O)C5=O)cc3)nc2n1C1CCCC1 (centres unmarked) — Kd (Cyclin-dependent kinase 9 (CDK9, Homo sapiens, UniProt P50750); binding, competition with immobilised ligand): < 200 nM
CC(C)(C)Cc1ccc(O)c(O)c1 — Kd (Peroxiredoxin-5, mitochondrial (PRDX5, Homo sapiens, UniProt P30044); binding, NMR): 20000 nM
CCOc1ccccc1C(=O)CC(SCc1ccc(Cl)cc1)C(=O)O (centres unmarked) — Ki (AKT1; ligand displacement, FP): > 1000 µM
O=S(=O)(O)c1cccc2cccc(Nc3ccccc3)c12 — Kd (FABP4; binding, fluorescence): 508 nM
Cc1cc(-c2ccnc3[nH]cc(F)c23)cc(F)c1[C@@]1(O)[C@H](C)CN(C2CCS(=O)(=O)CC2)C[C@@H]1C — Kd (AKT1; cell-free assay, TR-FRET): 724 nM
O=C(O)C(F)(F)C(F)(F)C(F)(F)C(F)(F)C(F)(F)C(F)(F)C(F)(F)C(F)(F)C(F)(F)C(F)(F)C(F)(F)F — Ki (FABP4; ligand displacement, fluorescence): 0.551 µM
CCCCCCC(CCCCCCCCCCC(=O)O)N(C)c1ccc([N+](=O)[O-])c2nonc12 (centres unmarked) — Kd (Sterol carrier protein 2 (Homo sapiens, UniProt P22307); binding, fluorescence): 310 nM
CCCCCCCCCCCC(=O)O — Ki (FABP4; ligand displacement, fluorescence): 0.827 µM
O=c1c(-c2ccc(O)cc2)coc2cc(O)ccc12 — Ki (CYP2C9; enzyme activity, inhibitor; human, liver microsomes; 15 min): 7.85 µM
CCOc1ccc(C(=O)CC(SCc2ccc(F)cc2)C(=O)O)cc1 (centres unmarked) — Ki (AKT1; ligand displacement, FP): 225 µM
CCCCCCCCC(=O)O — Ki (FABP4; ligand displacement, fluorescence): 12.3 µM
Cc1cc(-c2ccnc3[nH]cc(F)c23)cc(F)c1[C@@]1(O)[C@H](C)CN(C(=O)CN)C[C@@H]1C — Kd (AKT1; cell-free assay, TR-FRET): 244 nM
CCOc1ccc(C(=O)CC(SCc2ccc(Cl)cc2)C(=O)OC)cc1 (centres unmarked) — Ki (AKT1; ligand displacement, FP): 530 µM
CCCCCCCCCC(=O)O — Ki (FABP4; ligand displacement, fluorescence): 1.29 µM
COc1ccc(C(=O)CC(SCc2ccc(Cl)cc2)C(=O)O)cc1 (centres unmarked) — Ki (AKT1; ligand displacement, FP): 320 µM
Fc1ccc(/C=C/C=N/NC(=S)NCc2ccccc2)cc1 — Ki (Urease subunit alpha (Sporosarcina pasteurii, UniProt P41020); enzyme activity, inhibitor): 3.26 µM
CCOc1ccc(C(=O)CC(SCc2ccc(Cl)cc2)C(=O)O)cc1 (centres unmarked) — Ki (AKT1; ligand displacement, FP): 96 µM
COc1ccc(-c2coc3cc(O)ccc3c2=O)cc1 — Ki (CYP2C9; enzyme activity, inhibitor; human, liver microsomes; 15 min): 7.12 µM
